This note sets out measurements from ChEMBL document CHEMBL5329164, “Design, synthesis, and evaluation of BTK-targeting PROTACs with optimized bioavailability in vitro and in vivo” (RSC Med Chem, 2023).

Active and inactive are the calls of the source. The calls are words filed in the database; no cut-off is given here.

Data set [1] addresses T1, Protein cereblon/Tyrosine-protein kinase BTK (Homo sapiens) (UniProt Q06187+Q96SW2). Briefly: PROTAC activity at CRBN/ BTK in human Ramos cells assessed as induction of BTK degradation at 100 nM incubated for 24 hrs by immunoblot analysis relative to control. It counts as cell-based. In a few lines: (§1)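 Ramos cells in supplemented RPMI 1640 were plated at 3×10^5 cells/well and treated with compound for 24 h. Lysates in SDS sample buffer were heated at 100 °C for 15 min and run on 10% SDS-PAGE, then transferred to PVDF. Membranes were probed overnight at 4 °C for BTK, GSPT1 and β-actin.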

Data set [2] in a line: Solubility in DMSO:Cremophor EL:1xPBS mixture at 10 mg/ml. It counts as physicochemical.
A short description of data set [3]: Solubility in DMSO:Cremophor EL:1xPBS mixture at 10 mg/ml incubated for 7 days. The settings on record: 168 h, time 7 day. The format is physicochemical.
Data set [4] deals with T1, Protein cereblon/Tyrosine-protein kinase BTK (Homo sapiens). Briefly: PROTAC activity at CRBN/ BTK in human DOHH-2 cells assessed as induction of BTK degradation at 1.2 to 300 nM incubated for 24 hrs by immunoblot analysis. It counts as cell-based. The settings on record: dose 1.2-300 nM. The essentials:
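DOHH2 cells were grown in RPMI 1640 with 10% FBS, 1% penicillin-streptomycin, 1% nonessential amino acids and 50 µM 2-mercaptoethanol at 37 °C under 5% CO₂. Cells were treated with compound at various concentrations, lysed in SDS buffer and separated on 10% SDS-PAGE. Blots were transferred to PVDF and probed for BTK, with β-actin as loading control.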

The target is the same in data set [5]. The data set is described as follows: PROTAC activity at CRBN/ BTK in human Ramos cells assessed as induction of BTK degradation at 300 nM incubated for 24 hrs by immunoblot analysis relative to control. The format is cell-based. The essentials: as §1
The nature of data set [6]: Apparent permeability across apical to basal side in MDCK-II cells assessed as compound recovery at 10 uM measured for 120 mins by LC-MS/MS analysis. The format is ADME, cell-based, Canis lupus familiaris. The settings on record: dog, read-out: Drug recovery. The essentials:
(§2)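 MDCK monolayers were grown on Transwell inserts (5 x 10^4 cells/cm²) and used at day 5. Compound at 10 μM in HBSS with 10 mM Hepes, pH 7.40, was dosed apically or basolaterally and incubated at 37±1 °C. Receiver and donor samples were taken at 120 min and quantified by LC-MS/MS against an internal standard. Lucifer yellow passage below 1% confirmed monolayer integrity.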

The nature of data set [7]: Apparent permeability across basal to apical side in MDCK-II cells assessed as compound recovery at 10 uM measured for 120 mins by LC-MS/MS analysis. It counts as ADME, cell-based, Canis lupus familiaris. To be noted: dog, read-out: Drug recovery. In a few lines: as §2
Data set [8] concerns the target T1, Protein cereblon/Tyrosine-protein kinase BTK (Homo sapiens). The data set is described as follows: PROTAC activity at CRBN/ BTK in human Ramos cells assessed as induction of BTK degradation at 500 nM incubated for 24 hrs by immunoblot analysis relative to control. The format is cell-based. In a few lines: as §1

T1 sequence (Q06187 2-659 limits assumed): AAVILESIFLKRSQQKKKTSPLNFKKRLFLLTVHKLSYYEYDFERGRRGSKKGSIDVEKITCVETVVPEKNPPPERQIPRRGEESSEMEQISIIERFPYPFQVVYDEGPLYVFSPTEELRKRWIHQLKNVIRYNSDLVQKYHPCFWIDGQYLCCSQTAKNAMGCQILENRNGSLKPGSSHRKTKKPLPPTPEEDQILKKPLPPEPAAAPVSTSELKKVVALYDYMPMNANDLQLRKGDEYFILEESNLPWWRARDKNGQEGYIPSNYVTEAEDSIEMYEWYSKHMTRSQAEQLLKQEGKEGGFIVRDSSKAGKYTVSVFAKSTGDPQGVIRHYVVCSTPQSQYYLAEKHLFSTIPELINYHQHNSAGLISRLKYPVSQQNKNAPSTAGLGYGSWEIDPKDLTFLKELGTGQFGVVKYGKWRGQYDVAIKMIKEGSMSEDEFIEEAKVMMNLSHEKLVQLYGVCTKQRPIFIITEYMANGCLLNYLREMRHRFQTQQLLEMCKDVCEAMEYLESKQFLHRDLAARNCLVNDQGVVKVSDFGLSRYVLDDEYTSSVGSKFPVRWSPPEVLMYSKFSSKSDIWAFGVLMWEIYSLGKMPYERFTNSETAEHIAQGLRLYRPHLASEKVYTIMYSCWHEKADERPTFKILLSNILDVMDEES
T1 sequence (Q96SW2 whole entry partner): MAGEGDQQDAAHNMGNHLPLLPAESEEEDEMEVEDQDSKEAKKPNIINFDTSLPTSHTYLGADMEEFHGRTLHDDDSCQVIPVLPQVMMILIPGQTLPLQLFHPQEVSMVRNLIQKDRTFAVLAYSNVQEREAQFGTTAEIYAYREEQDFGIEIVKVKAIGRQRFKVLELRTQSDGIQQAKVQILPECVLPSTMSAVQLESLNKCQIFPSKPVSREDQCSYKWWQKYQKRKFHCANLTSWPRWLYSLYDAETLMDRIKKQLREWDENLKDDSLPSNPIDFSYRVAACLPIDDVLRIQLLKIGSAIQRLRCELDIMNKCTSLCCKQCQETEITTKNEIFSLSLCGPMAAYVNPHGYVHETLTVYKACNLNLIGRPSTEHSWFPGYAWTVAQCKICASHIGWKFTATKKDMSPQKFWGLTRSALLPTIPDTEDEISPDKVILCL

On to `Nc1ncnc2c1c(-c1ccc(Oc3ccccc3)cc1)nn2[C@@H]1CCCN(C(=O)c2cn(CCOCCOCCOCCCc3cccc4c3CN(C3CCC(=O)NC3=O)C4=O)nn2)C1` (stereo partly drawn), for which, in data set [1], the Activity stood at 28.5%. In addition, the solubility entry in data set [2] and in data set [3] was “Insoluble” throughout. Besides, the outcome in data set [4] was Active.

As for `C=CC(=O)N1CCC[C@@H](n2nc(-c3ccc(Oc4ccccc4)cc3)c3c(N)ncnc32)C1` [IBRUTINIB], the values for the solubility entry in data set [2] and in data set [3] were “Soluble” and “Insoluble”, respectively.

Consider `Nc1ncnc2c1c(-c1ccc(Oc3ccccc3)cc1)nn2[C@@H]1CCCN(C(=O)c2ccc(Nc3ccc4c(c3)CN(C3CCC(=O)NC3=O)C4=O)cc2)C1` (stereo partly drawn), for which the values for the Activity in data set [1] and in data set [5] were 6.9% and 12%, respectively.

Consider `Nc1ncnc2c1c(-c1ccc(Oc3ccccc3)cc1)nn2[C@@H]1CCCN(C(=O)N2CCN(c3ccc4c(c3)C(=O)N(C3CCC(=O)NC3=O)C4=O)CC2)C1` (stereo partly drawn), for which the results for the Activity in data set [1] and in data set [5] were 78.4% and 79.7%, respectively.

Regarding `CC(C)NCC(O)COc1ccc(CC(N)=O)cc1` (stereo not drawn) [ATENOLOL], the recovery at 2 h, 10 µM in data set [6] was found to be 94.4%; in data set [7] it was 99.5%.

In the case of `Nc1ncnc2c1c(-c1ccc(Oc3ccccc3)cc1)nn2[C@@H]1CCCN(C(=O)Nc2ccc3c(c2)C(=O)N(C2CCC(=O)NC2=O)C3=O)C1` (stereo partly drawn), the Activity in data set [8] is 100%.
